Results on 11 compounds are retold here after ChEMBL document CHEMBL1155277, “Synthesis of new 4-isopropylthiazole hydrazide analogs and some derived clubbed triazole, oxadiazole ring systems--a novel class of potential antibacterial, antifungal and antitubercular agents” (Eur J Med Chem, 2009).

Assay type in all cases: functional
One experiment concerns Staphylococcus aureus. In words: Antimicrobial activity against Staphylococcus aureus ATCC 11632 after 24 hrs by broth microdilution method. The following applies: ATCC 11632, 24 h. In short, it runs like this: (§1)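 Broth microdilution in tubes. Compounds were dissolved at 10 mg in 1 mL DMSO and diluted in Mueller-Hinton Broth for bacteria or Sabouraud Liquid Medium for yeasts and A. niger. Final concentrations were 1–500 µg/mL (1, 2, 4, 8, 16, 31.25, 62.5, 125, 250, 500), with DMSO at most 1% v/v. Inoculum was 10^5 cfu/mL, incubated at 37 °C for 24 h. MIC was the lowest concentration giving complete growth inhibition. Media and media-plus-DMSO served as growth controls.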
On the technique in general: In broth dilution the organism is exposed to a series of concentrations in liquid medium.

Another experiment relates to Enterococcus faecalis. In words: Antimicrobial activity against Streptococcus faecalis ATCC 14506 after 24 hrs by broth microdilution method. The settings on record: ATCC 14506, 24 h. In short, it runs like this: as §1
The next experiment concerns Bacillus subtilis. The experiment is described as follows: Antimicrobial activity against Bacillus subtilis ATCC 60511 after 24 hrs by broth microdilution method. The settings on record: ATCC 60511, 24 h. In short, it runs like this:
as §1

The next experiment has as its system Klebsiella pneumoniae. In words: Antimicrobial activity against Klebsiella pneumoniae ATCC 10031 after 24 hrs by broth microdilution method. The following applies: ATCC 10031, 24 h. In a few lines: as §1
The next experiment relates to Escherichia coli. The experiment is described as follows: Antimicrobial activity against Escherichia […] after 24 hrs by broth microdilution method. In short, it runs like this: as §1
For the next experiment, the system named is Pseudomonas aeruginosa. The experiment is described as follows: Antimicrobial activity against Pseudomonas aeruginosa ATCC 10145 after 24 hrs by broth microdilution method. The following applies: ATCC 10145, 24 h. In a few lines: as §1
Another experiment has as its system Saccharomyces cerevisiae. The experiment is described as follows: Antimicrobial activity against Saccharomyces cerevisiae ATCC 9763 after 24 hrs by broth microdilution method. The settings on record: ATCC 9763, 24 h. In short, it runs like this:
as §1

A further experiment has as its system Candida tropicalis. In words: Antimicrobial activity against Candida tropicalis ATCC 1369 after 24 hrs by broth microdilution method. The settings on record: ATCC 1369, 24 h. In a few lines:
as §1

The subject of a further experiment is Aspergillus niger. The experiment is described as follows: Antimicrobial activity against Aspergillus niger ATCC 6275 after 24 hrs by broth microdilution method. The settings on record: ATCC 6275, 24 h. In a few lines: as §1
Experiment [1] concerns Mycobacterium tuberculosis. In words: Antitubercular activity against Mycobacterium tuberculosis H37Rv after 21 days by broth dilution assay. The following applies: 504 h. In a few lines: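 H37Rv frozen stock in Middlebrook 7H9 broth with 10% albumin-dextrose-catalase and 0.2% glycerol, thawed and diluted to 10⁵ cfu mL⁻¹. Compounds dissolved in DMSO, diluted in broth (final DMSO 1.3%). U-tubes inoculated, incubated 37 °C for 21 days. Growth scored visually against drug-free and inoculum-free controls and isoniazid. MIC = lowest concentration inhibiting […] of starting population.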

The structures appear in SMILES notation. ≈ marks a conversion by molar mass, not a printed value.

Turning to `CC(C)c1csc(C(=O)N/N=C/c2ccccc2)n1`, the MIC (usually the smallest concentration in the dilution series that meets the test's criterion for growth inhibition) against Staphylococcus aureus came out at 500 mg/L (≈ 1830 µM); in the experiment on Enterococcus faecalis, 125 mg/L (≈ 457 µM); in the experiment on Bacillus subtilis, 125 mg/L (≈ 457 µM); in the experiment on Klebsiella pneumoniae, 125 mg/L (≈ 457 µM); with Escherichia coli it was 31.2 mg/L (≈ 114 µM); against Pseudomonas aeruginosa it was 16 mg/L (≈ 58.5 µM). Also, the MIC against Saccharomyces cerevisiae was determined as 62.5 mg/L (≈ 229 µM); against Candida tropicalis, 62.5 mg/L (≈ 229 µM); against Aspergillus niger, 31.2 mg/L (≈ 114 µM); in experiment [1] it was 250 mg/L (≈ 915 µM).

Take `CC(C)c1csc(C(=O)N/N=C/c2ccc([N+](=O)[O-])cc2)n1`: the MIC against Staphylococcus aureus amounted to 125 mg/L (≈ 393 µM); in the experiment with Enterococcus faecalis it was 250 mg/L (≈ 785 µM); in the experiment on Bacillus subtilis it was 125 mg/L (≈ 393 µM); in the experiment on Klebsiella pneumoniae, 125 mg/L (≈ 393 µM); against Escherichia coli, 31.2 mg/L (≈ 98.2 µM); against Pseudomonas aeruginosa, 125 mg/L (≈ 393 µM). The minimal inhibitory concentration (MIC) turned out to be 125 mg/L (≈ 393 µM) with Saccharomyces cerevisiae, 62.5 mg/L (≈ 196 µM) against Candida tropicalis, 31.2 mg/L (≈ 98.2 µM) in the experiment with Aspergillus niger and 125 mg/L (≈ 393 µM) in experiment [1].

Consider `CC(=O)NNC(=O)c1nc(C(C)C)cs1`, for which the minimum inhibitory concentration (MIC) in the experiment on Staphylococcus aureus was found to be 500 mg/L (≈ 2200 µM); in the experiment on Enterococcus faecalis, 125 mg/L (≈ 550 µM); against Bacillus subtilis, 250 mg/L (≈ 1100 µM); in the experiment with Klebsiella pneumoniae, 125 mg/L (≈ 550 µM); with Escherichia coli, 250 mg/L (≈ 1100 µM); with Pseudomonas aeruginosa it was 125 mg/L (≈ 550 µM). For the same compound, the MIC amounted to 500 mg/L (≈ 2200 µM) with Saccharomyces cerevisiae, 125 mg/L (≈ 550 µM) against Candida tropicalis, 500 mg/L (≈ 2200 µM) against Aspergillus niger and 125 mg/L (≈ 550 µM) in [1].

In the case of `NNC(=O)c1ccncc1` [ISONIAZID], the MIC in [1] was 0.25 mg/L (≈ 1.82 µM).

On to `CC(C)c1csc(C(=O)NN)n1`, for which the MIC stood at 250 mg/L (≈ 1350 µM) in the experiment with Staphylococcus aureus; 125 mg/L (≈ 675 µM) with Enterococcus faecalis; 250 mg/L (≈ 1350 µM) with Bacillus subtilis; 250 mg/L (≈ 1350 µM) in the experiment on Klebsiella pneumoniae; 125 mg/L (≈ 675 µM) in the experiment with Escherichia coli; 125 mg/L (≈ 675 µM) in the experiment on Pseudomonas aeruginosa. The MIC against Saccharomyces cerevisiae amounted to 250 mg/L (≈ 1350 µM); with Candida tropicalis, 500 mg/L (≈ 2700 µM); with Aspergillus niger, 125 mg/L (≈ 675 µM); in experiment [1], 125 mg/L (≈ 675 µM).

With `CC(=O)N1N=C(c2nc(C(C)C)cs2)OC1c1cccc(Cl)c1Cl` (configuration not stated), the MIC worked out at 125 mg/L (≈ 325 µM) against Staphylococcus aureus; 16 mg/L (≈ 41.6 µM) against Enterococcus faecalis; 16 mg/L (≈ 41.6 µM) in the experiment with Bacillus subtilis; 125 mg/L (≈ 325 µM) against Klebsiella pneumoniae; 125 mg/L (≈ 325 µM) against Escherichia coli; 31.2 mg/L (≈ 81.3 µM) with Pseudomonas aeruginosa. The MIC worked out at 16 mg/L (≈ 41.6 µM) with Saccharomyces cerevisiae, 16 mg/L (≈ 41.6 µM) against Candida tropicalis, 31.2 mg/L (≈ 81.3 µM) in the experiment on Aspergillus niger and 62.5 mg/L (≈ 163 µM) in [1].

`O=C(O)c1cn(C2CC2)c2cc(N3CCNCC3)c(F)cc2c1=O` [CIPROFLOXACIN]: the MIC was at most 5 mg/L against Staphylococcus aureus; at most 5 mg/L in the experiment with Enterococcus faecalis; at most 1 mg/L against Bacillus subtilis; at most 1 mg/L in the experiment with Klebsiella pneumoniae; at most 1 mg/L in the experiment on Escherichia coli; at most 5 mg/L against Pseudomonas aeruginosa.

For `C/C(=N/NC(=O)c1nc(C(C)C)cs1)c1ccc(Br)cc1`, the MIC against Staphylococcus aureus was determined as 250 mg/L (≈ 683 µM); against Enterococcus faecalis, 250 mg/L (≈ 683 µM); in the experiment on Bacillus subtilis it was 125 mg/L (≈ 341 µM); against Klebsiella pneumoniae, 125 mg/L (≈ 341 µM); with Escherichia coli, 250 mg/L (≈ 683 µM); against Pseudomonas aeruginosa, 125 mg/L (≈ 341 µM). The MIC with Saccharomyces cerevisiae is 31.2 mg/L (≈ 85.3 µM); against Candida tropicalis, 125 mg/L (≈ 341 µM); in the experiment on Aspergillus niger, 125 mg/L (≈ 341 µM); in experiment [1] it was 31.2 mg/L (≈ 85.3 µM).

For `CC(C)c1csc(-c2nnc(S)o2)n1`, the MIC against Staphylococcus aureus worked out at 125 mg/L (≈ 550 µM); against Enterococcus faecalis, 31.2 mg/L (≈ 137 µM); in the experiment with Bacillus subtilis, 16 mg/L (≈ 70.4 µM); in the experiment on Klebsiella pneumoniae it was 16 mg/L (≈ 70.4 µM); against Escherichia coli, 31.2 mg/L (≈ 137 µM); in the experiment with Pseudomonas aeruginosa, 31.2 mg/L (≈ 137 µM). In addition, the MIC in the experiment on Saccharomyces cerevisiae was found to be 31.2 mg/L (≈ 137 µM); in the experiment on Candida tropicalis, 16 mg/L (≈ 70.4 µM); with Aspergillus niger, 31.2 mg/L (≈ 137 µM); in experiment [1] it was 8 mg/L (≈ 35.2 µM).

`CC(=O)N1N=C(c2nc(C(C)C)cs2)OC1c1ccccc1` (configuration not stated): the MIC in the experiment on Staphylococcus aureus came out at 125 mg/L (≈ 396 µM); with Enterococcus faecalis it was 62.5 mg/L (≈ 198 µM); with Bacillus subtilis, 31.2 mg/L (≈ 99.1 µM); with Klebsiella pneumoniae, 62.5 mg/L (≈ 198 µM); against Escherichia coli, 62.5 mg/L (≈ 198 µM); in the experiment with Pseudomonas aeruginosa, 16 mg/L (≈ 50.7 µM). Further, the minimal inhibitory concentration (MIC) came out at 31.2 mg/L (≈ 99.1 µM) in the experiment on Saccharomyces cerevisiae, 16 mg/L (≈ 50.7 µM) with Candida tropicalis, 16 mg/L (≈ 50.7 µM) in the experiment with Aspergillus niger and 31.2 mg/L (≈ 99.1 µM) in experiment [1].

On to `CC(C)c1csc(C(=O)N/N=C/c2ccc(O)cc2)n1`, for which the MIC came out at 125 mg/L (≈ 432 µM) against Staphylococcus aureus; 125 mg/L (≈ 432 µM) with Enterococcus faecalis; 125 mg/L (≈ 432 µM) against Bacillus subtilis; 31.2 mg/L (≈ 108 µM) against Klebsiella pneumoniae; 31.2 mg/L (≈ 108 µM) against Escherichia coli; 16 mg/L (≈ 55.3 µM) against Pseudomonas aeruginosa. Moreover, the MIC in the experiment on Saccharomyces cerevisiae is 31.2 mg/L (≈ 108 µM); against Candida tropicalis, 16 mg/L (≈ 55.3 µM); against Aspergillus niger it was 31.2 mg/L (≈ 108 µM); in [1], 125 mg/L (≈ 432 µM).
